# Compound activity: PubChem BioAssay, Johns Hopkins Ion Channel Center
# This is a sample that favours compounds with a hit; in the whole collection about 2.3% have one here.
# TRPC4 potent = allosterically enhances the mouse TRPC4 cation channel. Q9QUQ5. HEK293 TRPC4beta/mu-opioid, DAMGO EC20, Fluo-4 Ca2+ flux; stronger effect = higher value. B-score at 10 µM. actives 0.42% (n = 310,000). AID 2227;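 active = B-score of calcium response area above 5 SD of library B-scores, with initial fluorescence ratio within 5 SD of library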;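 note: B-score of integrated fluorescence ratio over time as area under calcium response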
# TRPC6 act = activates the mouse TRPC6 cation channel. HEK293-TRPC6 membrane potential dye fluorescence; stronger effect = higher value. B-score at 10 µM. actives 0.13% (n = 310,000);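 active = B-score of the integrated fluorescence ratio above library mean plus 3 SD, and starting fluorescence ratio within library mean plus 5 SD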;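 note: higher score means more depolarization so channel activation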
# TRPC4 agonist = activators of mouse TRPC4 channel. Q9QUQ5. HEK293 TRPC4beta/mu-opioid, Fluo4 calcium fluorescence; stronger effect = higher value. B-score at 10 µM. actives 0.49% (n = 310,000);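 active = B-score above 5 SD of library B-scores, and initial fluorescence ratio not above library mean plus 5 SD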;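 note: positive B-score marks a calcium rise read as TRPC4 activation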
#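 Incubation: 45 min room-temperature Fluo4 loading, 110 s read / System: HEK293 cells stably co-expressing mouse TRPC4beta and mu-opioid receptor / Signal: Fluo4 fluorescence, kinetic / Control set: buffer (low) and maximal DAMGO (high) / Measure: integrated baseline-normalised fluorescence ratio, converted to per-well B score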
# TRPC6 inh = mouse TRPC6 channel inhibition; HEK293-TRPC6, membrane potential dye, ACh-evoked depolarization; stronger effect = lower value; B-score at 10 µM; Q61143; actives 1.1% (n = 310,000); AID 2553;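 active = B-score under library mean minus 3 SD, initial fluorescence not abnormally high, positive integrated signal ratio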;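 note: B-score derived from integrated fluorescence ratio over the kinetic read; more negative B-score means stronger inhibition of depolarization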
# TRPC4 block = blocks the mouse TRPC4 cation channel; Q9QUQ5; B-score at 10 µM; HEK293 TRPC4beta/mu-opioid, DAMGO-evoked Fluo4 calcium flux; stronger effect = lower value; AID 2247; actives 0.39% (n = 300,000);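 active = B-score over 3 SD under the library average, no early fluorescence shift, positive overall ratio signal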
#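 test system = HEK293 cells with stable TRPC4beta plus mu-opioid receptor expression | detection = Fluo4 Ca2+ flux fluorescence | read-out = integrated fluorescence ratio relative to baseline, converted to per-well B score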
# TRPC4 sel inh 2 = mouse TRPC4 off-target activity of TRPC6 inhibitors, second screen. shares compounds with TRPC6 inh. HEK293 TRPC4/MOR, membrane potential dye fluorescence; channel activated by saturating DAMGO dose. actives 42% (n = 920). AID 2776. inhibition, % at 10 µM;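 active = compounds whose fluorescence signal differed from control wells by over 3 SD, either direction, in both duplicate plates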
# TRPC4 spec = mouse TRPC4 off-target activity of TRPC6 inhibitors; shares compounds with TRPC6 inh; HEK293 TRPC4/mu-opioid, membrane potential fluorescence; activity change, negative = inhibition, % at 10 µM; actives 61% (n = 920); AID 2777;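 active = rise or fall in signal beyond 3 SD of buffer-only wells in both replicate plates, either sign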;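 note: integrated kinetic ratio of fluorescence range over baseline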
# HEK293 MPD ctr 2-1 = second counter-screen for TRPC6 inhibitors: parental HEK293 cells; shares compounds with TRPC6 inh; parental HEK293 membrane potential dye fluorescence; maximal acetylcholine challenge after compound addition; signal change vs control, % at 10 µM; actives 31% (n = 920); AID 2779;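 active = membrane potential signal moving either way by over 3 SD of the maximum-effect control, in both duplicate plates, meaning non-specific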
# HEK293 MPD ctr-1 = counter-screen for TRPC6 inhibitors: effect in parental HEK293 cells. shares compounds with TRPC6 inh. parental HEK293 membrane potential dye fluorescence. membrane potential signal change, % at 10 µM. actives 60% (n = 920). AID 2780;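 active = membrane potential signal shifting up or down by more than 3 SD of buffer-only wells, on both duplicate plates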
# HEK293 MPD ctr-2 = counter-screen for TRPC6 modulators: effect in parental HEK293 cells; membrane potential signal change, % at 10 µM; membrane potential dye fluorescence; actives 51% (n = 2,400); AID 488924; shares compounds with TRPC6 inh;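 active = membrane potential signal moves up or down beyond 5 SD from buffer-only wells, on both duplicate plates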
# HEK293 MPD ctr 2-2 = second check of TRPC6 modulator effects in parental HEK293 cells | shares compounds with TRPC6 inh | inhibition, % at 10 µM | actives 14% (n = 2,400) | membrane potential dye fluorescence; after compound, maximal acetylcholine stimulation | AID 488926;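 active = membrane potential signal drops by more than 5 SD from the mean control signal, in both duplicate plates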;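 note: plate controls were acetylcholine ECmax control wells for no effect and buffer only wells for full effect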
# TRPC4 ctr mod = tests whether TRPC6 modulators also affect mouse TRPC4. percent change from control (negative = decrease, positive = increase), % at 10 µM. HEK293 TRPC4/mu-opioid, membrane potential fluorescence. actives 69% (n = 2,400). AID 488927. shares compounds with TRPC6 inh;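 active = membrane potential signal moved up or down beyond 5 SD of buffer control wells, in both duplicate plates, actives on both sides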;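 note: plate controls were assay buffer wells for no effect and DAMGO maximal-effect wells for full effect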
# TRPC4/MOR inh 2 = mouse TRPC4 off-target activity of TRPC6 modulators, second screen | AID 488928 | actives 55% (n = 2,400) | shares compounds with TRPC6 inh | inhibition, % at 10 µM | HEK293 TRPC4/mu-opioid, membrane potential dye fluorescence; stimulated with maximal-effect DAMGO;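 active = drop in membrane potential signal beyond 5 SD of the control wells in both duplicate plates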;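 note: TRPC4 counter screen for TRPC6 hits run under conditions tuned for TRPC6 not TRPC4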
# TRPC6 inh conf = mouse TRPC6 inhibitor confirmation; shares compounds with TRPC6 inh; HEK293-TRPC6, membrane potential dye, ACh-evoked depolarization; inhibition, % at 10 µM; actives 43% (n = 3,300); AID 488960;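 active = fluorescence ratio falls more than 5 SD below the full-stimulation control mean, in both duplicate runs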;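 note: integrated fluorescence ratio of peak minus minimum over baseline after agonist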
# TRPC6 act confirm = mouse TRPC6 activator confirmation | shares compounds with TRPC6 inh | HEK293-TRPC6 membrane potential dye fluorescence, FDSS | activation, % at 10 µM | actives 11% (n = 2,800);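 active = ratio signal rise beyond 5 SD above unstimulated control wells' mean, seen in both duplicate runs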;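 note: plate controls were buffer EC0 wells for no effect and acetylcholine ECmax response for full effect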
# Starred values were filed as active, the others as inactive; i = inactive.
SMILES,TRPC4 potent,TRPC6 act,TRPC4 agonist,TRPC6 inh,TRPC4 block,others
Cc1ccc2c(c1)C1CN(C)CCC1N2C(=O)c1cccnc1Cl (centres undefined),i,i,i,i,i,
CCc1ccc(OCCCN=C(C)c2c(O)n(C)c(=O)n(C)c2=O)cc1,16*,i,i,i,i,
CCCCc1ncc(CN2CCCC(C(=O)c3ccc(SC)cc3)C2)[nH]1 (centres undefined),i,i,i,i,-6*,
Cn1cnc(CCN)c1,i,i,143*,i,i,
O=C(Nc1ccccc1F)OC1CN2CCC1CC2 (centres undefined),i,i,i,i,i,
CN(C)[C@@H]1C(=O)C(C(N)=O)=C(O)[C@@]2(O)C(=O)C3=C(O)c4c(O)cccc4[C@@](C)(O)C3[C@H](O)C12 (some centres undefined),i,i,i,i,i,
Cc1nc2ccsc2c(=O)n1-c1ccccc1Cl,i,i,i,i,i,
c1ccc2c(c1)CSc1ccccc1C2C1=NCCN1 (centres undefined),i,i,i,i,i,
O=[N+]([O-])c1ccc(N2CCNCC2)c(Cl)c1,20*,i,48*,i,i,
C=CCn1c(O)c(C=NCCCn2ccnc2)c(=O)[nH]c1=O,i,i,i,i,i,
CCn1c(O)c(C=NCCc2c[nH]c3ccccc23)c(=O)[nH]c1=O,i,i,i,i,i,
Brc1ccc2c(c1)C(OC1CN3CCC1CC3)c1ccccc1CS2 (centres undefined),29*,i,i,i,i,
NC(N)=N/N=C/c1ccc(N(c2ccccc2)c2ccccc2)cc1,i,i,86*,i,i,
CC1CN2c3ccc([N+](=O)[O-])cc3CC3(C(=O)N(C)C(=O)N(C)C3=O)C2C(C)O1 (centres undefined),i,i,i,i,i,
CN(C)CCCN=Cc1c(O)n(CCc2ccccc2)c(=O)[nH]c1=O,i,i,i,i,i,
CCC(=O)OC1(c2cccc(C)c2)CC(C)N(C)CC1C (centres undefined),i,i,68*,i,i,
Cc1ccc(C)c(-n2c(C)nc3ccccc3c2=O)c1,i,i,i,i,i,
COc1ccc(O)c(CN2CCCC(C(=O)c3sccc3C)C2)c1 (centres undefined),i,i,i,i,-7*,
CCOc1c(Cl)cc(CNC(C)C(O)c2ccccc2)cc1OC (centres undefined),i,i,i,i,-6*,
CN1CC(C(=O)c2ccc(Cl)cc2)C(c2ccc(N(C)C)cc2)C1 (centres undefined),i,i,i,-6.46*,i,HEK293 MPD ctr-2=i;HEK293 MPD ctr 2-2=i;TRPC4 ctr mod=i;TRPC4/MOR inh 2=50.0%*;TRPC6 inh conf=50.5%*;TRPC6 act confirm=i
CCOC(=O)c1cccc(-[n+]2c(-c3ccccc3)cc(-c3ccccc3)cc2-c2ccccc2)c1,i,i,i,i,i,
O=C(N[C@H]1CP(=O)(Oc2ccccc2)O[C@H](COCc2ccccc2)[C@H]1O)C(Cl)(Cl)Cl (some centres undefined),i,i,i,i,i,
Clc1ccc2[nH]c3c(c2c1)CCNC3,i,i,i,-5.3*,i,HEK293 MPD ctr-2=i;HEK293 MPD ctr 2-2=i;TRPC4 ctr mod=i;TRPC4/MOR inh 2=35.0%*;TRPC6 inh conf=i;TRPC6 act confirm=i
COc1ccc(C)cc1NC(=O)c1c(C)nn(Cc2ccccc2)c1Cl,i,i,i,i,i,
CCOC(=O)C1(CCc2ccccc2)CCN(Cc2csc(C(C)=O)c2)CC1,i,i,49*,i,i,
SMILES,TRPC4 potent,TRPC6 act,TRPC4 agonist,TRPC6 inh,TRPC4 block,others
C/C(=C\c1ccc(N(C)C)cc1)[N+](=O)[O-],i,i,i,i,i,
COc1ccc(C[C@@H]2c3cc(O)c(OC)cc3CCN2C)cc1O,17*,i,i,i,i,
CCOC(=O)c1ccc(-[n+]2c(-c3ccccc3)cc(-c3ccccc3)cc2-c2ccccc2)cc1,i,i,i,i,i,
CN(CCOc1ccc(C=C2C(=O)NC(=O)NC2=O)cc1)c1ccccn1,i,i,46*,i,-6*,
COc1ccc(-n2c(O)c(C(C)=NCCc3c[nH]c4ccccc34)c(=O)[nH]c2=O)cc1,i,i,i,i,i,
O=C(c1ccc(Cl)cc1)C1CCCN(Cc2ccc3ncccc3c2)C1 (centres undefined),i,i,80*,i,i,
N#Cc1c(N2CCNCC2)nc(-c2ccco2)c2c1CCCC2,i,i,i,-7.84*,i,TRPC4 sel inh 2=28.5%*;TRPC4 spec=-13.5%*;HEK293 MPD ctr 2-1=i;HEK293 MPD ctr-1=-228.0%*;TRPC6 inh conf=58.3%*;TRPC6 act confirm=i
Cn1ncc(Cl)c1C(=O)N1CCC2(CC1)OCCO2,i,i,i,i,i,
O=c1[nH]c(=O)n(Cc2ccc(F)cc2)c(O)c1C=NCCCn1ccnc1,i,i,i,i,i,
